This is an account of results in PubChem BioAssay.

A short description of assay [1]: nonspecific flux increase, KCNQ1-free cells – parental CHO cells, counter-screen for KCNQ1 potentiator project (AID 493006;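 active = duplicate-averaged activation above buffer control mean plus 5 SD of those controls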). The settings on record: parental CHO-K1 cells, FluxOR thallium flux, at 10 µM; hits give high values. An outline of the steps:
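Test system: parental CHO-K1 cells, FluxOR dye-loaded / Probe or stimulus: potassium plus thallium depolarizing stimulus, 5x stock 12.5 mM K2SO4, Tl2SO4 / Timing: overnight 37 °C plating, 90 min dye, 20 min dark compound / Measured by: kinetic thallium-flux fluorescence / Read-out: max-minus-min fluorescence over baseline, percent of buffer-to-R-L3 span / Benchmarks: buffer and R-L3 controls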

Assay [2] has as its target Potassium voltage-gated channel subfamily KQT member 1 (Homo sapiens) (UniProt P51787). In words: enhancement of KCNQ1 channel thallium flux – FluxOR thallium flux, CHO cells, duplicates, confirmation (AID 493007).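 For outcome: cells depolarized by a potassium plus thallium sulfate stimulus after compound.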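 For potentiation: 0% = buffer-only wells and 100% = R-L3 activator control.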 The settings on record: KCNQ1 cell line, FluxOR thallium flux fluorescence, at 10 µM; hits give high values, % of reference activator effect, buffer zero. An outline of the steps: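 Assay system: CHO cells carrying KCNQ1 | Controls: Buffer and R-L3 controls | Schedule: FluxOR dye loading 90 min, compound exposure 20 min, room temperature | Read-out: Baseline-normalized fluorescence change, percent of buffer-to-R-L3 range | Replicates: Each compound tested in duplicate | Technique: Kinetic thallium influx fluorescence with FluxOR dye, 10 s baseline, 110 s post-stimulus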

The target in assay [3] is Potassium voltage-gated channel subfamily KQT member 2 (Rattus norvegicus) (UniProt O88943). In words: KCNQ2 thallium flux enhancement – KCNQ2-CHO-K1 cells, selectivity assay for KCNQ1 potentiator project (AID 493009;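 active = mean duplicate potentiation above the buffer control mean plus 5 SD of buffer wells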;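 note: assay conditions were tuned for KCNQ1 rather than KCNQ2 modulators; signal is max minus min fluorescence divided by baseline after thallium stimulus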). The conditions noted are these: FluxOR thallium flux fluorescence, at 10 µM; hits give high values, scaled: buffer 0, activator control 100.
Potassium voltage-gated channel subfamily KQT member 2 (Rattus norvegicus), sequence (O88943 whole entry, looked up): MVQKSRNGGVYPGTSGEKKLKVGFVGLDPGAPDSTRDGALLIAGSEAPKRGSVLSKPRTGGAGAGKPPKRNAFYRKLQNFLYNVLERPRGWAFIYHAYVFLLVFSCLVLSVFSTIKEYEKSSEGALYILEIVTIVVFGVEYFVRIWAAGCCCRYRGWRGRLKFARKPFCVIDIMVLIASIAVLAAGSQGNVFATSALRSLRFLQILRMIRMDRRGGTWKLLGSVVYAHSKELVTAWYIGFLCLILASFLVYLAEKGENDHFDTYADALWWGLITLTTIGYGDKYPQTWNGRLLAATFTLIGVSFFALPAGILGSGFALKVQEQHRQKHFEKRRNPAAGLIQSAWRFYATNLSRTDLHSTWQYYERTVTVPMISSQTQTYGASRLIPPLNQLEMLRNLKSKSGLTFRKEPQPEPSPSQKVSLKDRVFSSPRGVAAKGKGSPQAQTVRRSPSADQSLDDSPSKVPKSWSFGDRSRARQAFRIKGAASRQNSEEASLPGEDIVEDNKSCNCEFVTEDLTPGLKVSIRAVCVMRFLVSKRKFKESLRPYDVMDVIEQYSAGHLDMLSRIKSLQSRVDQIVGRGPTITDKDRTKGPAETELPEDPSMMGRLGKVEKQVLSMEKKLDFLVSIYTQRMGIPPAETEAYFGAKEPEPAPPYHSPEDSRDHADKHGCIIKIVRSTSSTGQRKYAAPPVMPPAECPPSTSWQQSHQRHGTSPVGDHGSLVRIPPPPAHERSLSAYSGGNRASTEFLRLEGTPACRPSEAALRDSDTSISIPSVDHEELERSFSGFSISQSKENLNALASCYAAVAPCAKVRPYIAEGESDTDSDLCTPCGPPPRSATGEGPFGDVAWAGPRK
The target in assay [4] is Potassium voltage-gated channel subfamily KQT member 1 (Homo sapiens) (UniProt P51787). In words: KCNQ1 activators by electrophysiology – IonWorks patch clamp, KCNQ1-CHO cells, orthogonal assay for KCNQ1 potentiator project, confirmation (AID 493184;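 active = current rise at least 3 SD above the untreated control mean in each of two repeat wells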). The conditions noted are these: automated patch clamp current, at 10 µM; hits give high values. In outline:
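Material: KCNQ1-expressing CHO cells; doses: 10 µM final, single point; probe or stimulus: voltage step from -90 mV holding to +40 mV, 2,000 ms; signal: automated voltage clamp, amphotericin B perforated patch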
A general note: The patch-clamp technique gives a direct electrical read-out from membranes.

Activity calls are given as the source filed them.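 Rule for the calls, unless noted: active = potentiation averaged over duplicate wells exceeding buffer-only control mean by more than 3 SD; inactive = the rest.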

Potassium voltage-gated channel subfamily KQT member 1 (Homo sapiens), sequence (P51787 whole entry, looked up): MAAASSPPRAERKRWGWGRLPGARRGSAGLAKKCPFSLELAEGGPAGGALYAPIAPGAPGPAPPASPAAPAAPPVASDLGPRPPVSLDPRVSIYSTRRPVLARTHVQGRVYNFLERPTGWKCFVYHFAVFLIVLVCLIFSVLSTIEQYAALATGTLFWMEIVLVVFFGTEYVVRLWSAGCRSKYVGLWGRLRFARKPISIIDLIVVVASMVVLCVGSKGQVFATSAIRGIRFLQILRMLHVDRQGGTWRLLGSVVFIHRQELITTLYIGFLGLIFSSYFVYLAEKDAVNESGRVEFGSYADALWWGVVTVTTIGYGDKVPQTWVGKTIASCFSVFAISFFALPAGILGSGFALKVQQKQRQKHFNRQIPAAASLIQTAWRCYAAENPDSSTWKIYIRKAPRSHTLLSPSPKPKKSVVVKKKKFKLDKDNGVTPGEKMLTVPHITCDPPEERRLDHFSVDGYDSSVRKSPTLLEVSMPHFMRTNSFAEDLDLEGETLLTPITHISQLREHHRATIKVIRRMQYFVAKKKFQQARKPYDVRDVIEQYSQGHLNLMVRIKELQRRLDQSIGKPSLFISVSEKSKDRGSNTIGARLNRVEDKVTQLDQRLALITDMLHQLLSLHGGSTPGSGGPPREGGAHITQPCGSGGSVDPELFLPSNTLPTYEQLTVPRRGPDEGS

With `Cn1cc(-c2nnnn2-c2ccccc2)c(=O)c2ccccc21`, the result in assay [1], in assay [2], in assay [3] and in assay [4] was inactive.

Regarding `CCc1ccc(NC(=O)C(=O)NNC(=O)c2cccc(OC)c2)cc1`, the activation in assay [1] was 269% (active). The potentiation in assay [2] is 124% (active); in assay [3] it was 339% (active). Moreover, in assay [4], the result was inactive.

In the case of `C=CCCCN(Cc1ccccc1)S(=O)(=O)c1ccccc1Br`, the result in assay [1], in assay [2], in assay [3] and in assay [4] was inactive.

In the case of `COC(=O)c1c(NC(=O)CC2SC(N)=NC2=O)sc2c1CCC(C)C2` (stereo not given), the result in assay [1], in assay [2], in assay [3] and in assay [4] was inactive.

On to `Cc1cc(C(=O)CSc2nnc(N)s2)c(C)n1C1CC1`, for which the result in assay [1], in assay [2], in assay [3] and in assay [4] was inactive.

On to `COc1cccc(C(=O)NNC(=O)C(=O)Nc2ccc(C)c(Cl)c2)c1`, for which the activation in assay [1] was 278% (active). In addition, the potentiation in assay [2] is 99% (active); in assay [3] it was 311% (active). Further, the outcome in assay [4] was inactive.

For the compound `Cc1ccc(-c2nc3ccc(Cl)cc3c(=O)n2O)cc1`, the activation in assay [1] was 558% (active). The potentiation is 221% (active) in assay [2] and 523% (active) in assay [3]. The result in assay [4] was inactive.

Consider `O=C(C1=C(O)C(=O)N(CC2CCCO2)C1c1ccc(Cl)cc1Cl)c1ccco1` (stereo not given), for which the outcome in assay [1], in assay [2], in assay [3] and in assay [4] was inactive.

For the compound `COc1ccc(-c2nc3ccc(C(=O)NCC(OC)OC)cc3nc2-c2ccc(OC)c(OC)c2)cc1OC`, the outcome in assay [1], in assay [2], in assay [3] and in assay [4] was inactive.

Consider `Clc1ccc(-c2csc(N3CCc4ccccc4C3)n2)cc1`, for which the result in assay [1], in assay [2], in assay [3] and in assay [4] was inactive.

Take `CC12CCC(C/C1=N\N=C1\NC(=O)/C(=C\c3ccc(Cl)cc3)S1)C2(C)C` (stereo not given): in assay [1], the activation is 175% (active). For the same compound, the potentiation in assay [2] was 74.5% (active); in assay [3], 204% (active). Further, in assay [4], the result was inactive.

Take `O=C(NC(=S)N1CCN(c2ccc(F)cc2)CC1)c1cccs1`: in assay [1], the activation was 274% (active). Also, the potentiation in assay [2] is 84.5% (active); in assay [3], 338% (active). Also, the outcome in assay [4] was inactive.

Take `O=C(NC(=S)N1CCN(c2ccccc2)CC1)c1ccccc1`: the activation in assay [1] is 226% (active). For the same compound, the potentiation in assay [2] was 71% (active); in assay [3] it was 281% (active). Besides, the outcome in assay [4] was inactive.

As for `CCOC(=O)c1sc2nc(Cc3ccc(Cl)cc3)[nH]c(=S)c2c1C`, in assay [1], the activation is 302% (active). In addition, the potentiation was 144% (active) in assay [2] and 362% (active) in assay [3]. Also, in assay [4], the outcome was inactive.

As to `CC1CC(C)CN(Cc2nc(N)nc(Nc3ccc4ccccc4c3)n2)C1` (stereo not given), the activation in assay [1] was 170% (active). For the same compound, the potentiation in assay [2] was 43.5% (active); in assay [3] it was 165% (active). Moreover, in assay [4], the outcome was inactive.

With `COc1ccc(CC(=O)c2ccccc2C(=O)O)cc1`, the result in assay [1], in assay [2], in assay [3] and in assay [4] was inactive.

As to `CCn1c(CSc2nc3ccccc3n2C)nc2ccccc21`, the outcome in assay [1], in assay [2], in assay [3] and in assay [4] was inactive.

For the compound `N=c1sccn1CC(=O)Nc1cc(Cl)ccc1Oc1ccccc1`, the outcome in assay [1], in assay [2], in assay [3] and in assay [4] was inactive.

As for `CCCCC/C=N\NC(=O)Cc1ccc([N+](=O)[O-])cc1`, the outcome in assay [1], in assay [2], in assay [3] and in assay [4] was inactive.

Take `CN1CCN(S(=O)(=O)c2cccc(C(=O)Nc3cc(Cl)ccc3N3CCOCC3)c2)CC1`: the outcome in assay [1], in assay [2], in assay [3] and in assay [4] was inactive.

As for `CC(=O)c1cc2c(cc1NC(=O)CN1Cc3ccccc3C1=O)OCO2`, the result in assay [1], in assay [2], in assay [3] and in assay [4] was inactive.

In the case of `O=C(Cn1c(=O)oc2ccccc21)N1CCN(c2ccc(N3CCOCC3)nn2)CC1`, the outcome in assay [1], in assay [2], in assay [3] and in assay [4] was inactive.

Take `CCCn1nnnc1SCC(=O)c1ccc2c(c1)OCCO2`: the outcome in assay [1], in assay [2], in assay [3] and in assay [4] was inactive.

Consider `CCOc1ccc(S(=O)(=O)Nc2cc(OC)ccc2OC)cc1`, for which the result in assay [1], in assay [2], in assay [3] and in assay [4] was inactive.

For `O=C(O)c1ccc2c(c1)C(=O)N(c1ccc(Cl)cn1)C2=O`, the result in assay [1], in assay [2], in assay [3] and in assay [4] was inactive.

As for `COc1cccc2sc(NNC(=O)c3nc4ccccc4s3)nc12`, in assay [1], the activation is 300% (active). The potentiation in assay [2] is 191% (active); in assay [3] it was 420% (active). In addition, the outcome in assay [4] was inactive.

In the case of `COc1ccccc1C(=O)NNC(=O)C(=O)NCc1ccccc1`, in assay [1], the activation is 188% (active). The potentiation is 59.5% (active) in assay [2] and 218% (active) in assay [3]. In addition, the result in assay [4] was inactive.

Regarding `CCc1nnc(NC(=O)CSc2n[nH]c(-c3ccccc3O)n2)s1`, the outcome in assay [1], in assay [2], in assay [3] and in assay [4] was inactive.

With `Cc1cccc(CS(=O)(=O)c2ncc(CO)n2C)c1`, the result in assay [1], in assay [2], in assay [3] and in assay [4] was inactive.

With `O=C(Nc1nnc(-c2ccc3c(c2)CCCC3)o1)c1ccccc1`, in assay [1], the activation was 266% (active). The potentiation in assay [2] was 130% (active); in assay [3] it was 400% (active). Moreover, the result in assay [4] was inactive.
